We go through five molecules from ChEMBL document CHEMBL1275303, “Synthesis and antimicrobial activity of 2-substituted [4-(1,3,4-oxadiazol-2-yl methyl)] phthalazin-1(2H)-one derivatives” (2010).

The subject of assay [1] is Escherichia coli. Description: Antimicrobial activity against Escherichia coli at 50 ug/mL after 24 hrs by well plate method. The format is functional. The settings on record: read-out: IZ. In outline:
(§1)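 Agar well diffusion in nutrient agar. About 1 cm³ of a 24 h broth culture was placed in sterile dishes, and molten agar at 45 °C was poured over it and set. 6 mm wells were bored and filled with compound in DMSO (100 or 50). Plates were incubated 24 h at 37 °C, and the inhibition zone was read in mm. Duplicate runs, with standard deviation; amoxicillin as reference.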

Assay [2] deals with Staphylococcus aureus. The assay can be described thus: Antimicrobial activity against Staphylococcus aureus at 100 ug/mL after 24 hrs by well plate method. The format is functional. The settings on record: read-out: IZ. In short, it runs like this:
as §1

In assay [3] the test system is Chrysosporium keratinophilum. The assay can be described thus: Antimicrobial activity against Chrysosporium keratinophilum at 100 ug/mL after 72 hrs by well plate method. It counts as functional. To be noted: read-out: IZ. In outline: (§2)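 Antifungal well-plate assay on Sabouraud dextrose agar using a 72 h old broth culture of the fungal strain. Wells were filled with compound dissolved in DMSO (100 or 50), and the zone of inhibition around each well was measured. […] served as reference.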

Assay [4] concerns Nannizzia gypsea. The assay can be described thus: Antimicrobial activity against Microsporum gypseum at 50 ug/mL after 72 hrs by well plate method. It counts as functional. To be noted: read-out: IZ. In outline:
as §2

In assay [5] the test system is Salmonella typhi. Description: Antimicrobial activity against Salmonella typhi at 50 ug/mL after 24 hrs by well plate method. It counts as functional, Salmonella enterica subsp. enterica serovar Typhi. To be noted: Salmonella enterica, read-out: IZ. In short, it runs like this:
(§3)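 Agar well diffusion in nutrient agar: about 1 cm³ of a 24 h broth culture placed in a sterile dish, molten agar at 45 °C poured over it and allowed to set. 6 mm holes cut with a sterile cork borer and filled with compound solution in DMSO. Incubated 24 h at 37 °C; inhibition zone diameter read in mm. Run in duplicate, standard deviation calculated.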

Assay [6] concerns Chrysosporium keratinophilum. The assay can be described thus: Antimicrobial activity against Chrysosporium keratinophilum at 50 ug/mL after 72 hrs by well plate method. It counts as functional. The settings on record: read-out: IZ. In short, it runs like this:
as §2

In assay [7] the test system is Aspergillus flavus. Description: Antimicrobial activity against Aspergillus flavus at 100 ug/mL after 72 hrs by well plate method. The format is functional. To be noted: read-out: IZ.
Assay [8] concerns Salmonella typhi. Description: Antimicrobial activity against Salmonella typhi at 100 ug/mL after 24 hrs by well plate method. The format is functional, Salmonella enterica subsp. enterica serovar Typhi. To be noted: Salmonella enterica, read-out: IZ. In outline:
as §3

The test system of assay [9] is Staphylococcus aureus. Description: Antimicrobial activity against Staphylococcus aureus at 50 ug/mL after 24 hrs by well plate method. It counts as functional. To be noted: read-out: IZ. In outline:
as §1

In assay [10] the test system is Escherichia coli. The assay can be described thus: Antimicrobial activity against Escherichia coli at 100 ug/mL after 24 hrs by well plate method. The settings on record: read-out: IZ. The format is functional. In outline: as §1
The subject of assay [11] is Aspergillus flavus. Description: Antimicrobial activity against Aspergillus flavus at 50 ug/mL after 72 hrs by well plate method. It counts as functional. To be noted: read-out: IZ.
The subject of assay [12] is Bacillus subtilis. The assay can be described thus: Antimicrobial activity against Bacillus subtilis at 100 ug/mL after 24 hrs by well plate method. The format is functional. The settings on record: read-out: IZ. In outline:
as §1

Assay [13] deals with Nannizzia gypsea. The assay can be described thus: Antimicrobial activity against Microsporum gypseum at 100 ug/mL after 72 hrs by well plate method. It counts as functional. The settings on record: read-out: IZ. In short, it runs like this: as §2
Assay [14] relates to Candida albicans. The assay can be described thus: Antimicrobial activity against Candida albicans at 100 ug/mL after 72 hrs by well plate method. The format is functional. To be noted: read-out: IZ. In short, it runs like this: as §2
In assay [15] the test system is Candida albicans. Description: Antimicrobial activity against Candida albicans at 50 ug/mL after 72 hrs by well plate method. The format is functional. To be noted: read-out: IZ. In short, it runs like this: as §2
Assay [16] concerns Bacillus subtilis. Description: Antimicrobial activity against Bacillus subtilis at 50 ug/mL after 24 hrs by well plate method. It counts as functional. The settings on record: read-out: IZ. In outline: as §1

Take `O=c1c2ccccc2c(Cc2nnc(-c3ccsc3)o2)nn1Cc1cnc(Cl)s1`: the zone of inhibition at 50 µg/mL in the assay on Escherichia coli [1] is 10 mm; with Nannizzia gypsea [4], 6.5 mm; in the assay on Salmonella typhi [5] it was 7 mm; in [6], 5.5 mm; in the assay with Staphylococcus aureus [9], 7 mm; in the assay on Aspergillus flavus [11], 3.5 mm. Further, the zone of inhibition at 50 µg/mL was found to be 4.5 mm with Candida albicans [15] and 4 mm with Bacillus subtilis [16]. The zone of inhibition at 100 µg/mL was 10 mm in the assay on Staphylococcus aureus [2]; 11.5 mm in assay [3]; 8.5 mm with Aspergillus flavus [7]; 12 mm in the assay with Salmonella typhi [8]; 16 mm with Escherichia coli [10]; 8 mm in the assay with Bacillus subtilis [12]. Moreover, the values for the zone of inhibition at 100 µg/mL in the assay on Nannizzia gypsea [13] and in the assay with Candida albicans [14] were 9.5 mm and 8.5 mm, respectively.
In the case of `O=c1c2ccccc2c(Cc2nnc(-c3ccc(F)cc3)o2)nn1Cc1cnc(Cl)s1`, the zone of inhibition at 50 µg/mL in the assay with Escherichia coli [1] turned out to be 5 mm; with Nannizzia gypsea [4] it was 4 mm; in the assay with Salmonella typhi [5], 5 mm; in assay [6], 0 mm; with Staphylococcus aureus [9], 5 mm; with Aspergillus flavus [11], 2 mm. In addition, the zone of inhibition at 50 µg/mL in the assay on Candida albicans [15] was 2.5 mm; with Bacillus subtilis [16], 2 mm. Moreover, the zone of inhibition at 100 µg/mL in the assay with Staphylococcus aureus [2] is 9 mm; in assay [3], 2.5 mm; with Aspergillus flavus [7], 5 mm; in the assay with Salmonella typhi [8] it was 9 mm; in the assay on Escherichia coli [10] it was 9 mm; in the assay with Bacillus subtilis [12], 4.5 mm. Further, the zone of inhibition at 100 µg/mL with Nannizzia gypsea [13] amounted to 8.5 mm; in the assay on Candida albicans [14], 5.5 mm.
With `O=c1c2ccccc2c(Cc2nnc(-c3ccc(Cl)cc3)o2)nn1Cc1cnc(Cl)s1`, the zone of inhibition at 50 µg/mL in the assay on Escherichia coli [1] was 5 mm; with Nannizzia gypsea [4], 1 mm; in the assay with Salmonella typhi [5] it was 5 mm; in assay [6] it was 2 mm; in the assay on Staphylococcus aureus [9] it was 7 mm; in the assay on Aspergillus flavus [11], 2.5 mm. Further, the zone of inhibition at 50 µg/mL in the assay with Candida albicans [15] and with Bacillus subtilis [16] was 3 mm throughout. Also, the zone of inhibition at 100 µg/mL in the assay on Staphylococcus aureus [2] is 10 mm; in [3], 4.5 mm; with Aspergillus flavus [7] it was 5 mm; in the assay with Salmonella typhi [8], 9.5 mm; in the assay with Escherichia coli [10], 9 mm; in the assay on Bacillus subtilis [12] it was 5.5 mm. Besides, the zone of inhibition at 100 µg/mL with Nannizzia gypsea [13] was 4 mm; with Candida albicans [14], 6.5 mm.
As to `Cc1ccccc1-c1nnc(Cc2nn(Cc3cnc(Cl)s3)c(=O)c3ccccc23)o1`, the zone of inhibition at 50 µg/mL with Escherichia coli [1] was found to be 6 mm; with Nannizzia gypsea [4], 1 mm; in the assay with Salmonella typhi [5], 3 mm; in assay [6], 0 mm; in the assay on Staphylococcus aureus [9], 0 mm; in the assay with Aspergillus flavus [11], 1 mm. Besides, the zone of inhibition at 50 µg/mL in the assay with Candida albicans [15] was 0 mm; in the assay with Bacillus subtilis [16], 2 mm. In addition, the zone of inhibition at 100 µg/mL in the assay on Staphylococcus aureus [2] turned out to be 2 mm; in assay [3] it was 3.5 mm; in the assay with Aspergillus flavus [7] it was 2 mm; in the assay on Salmonella typhi [8], 5 mm; with Escherichia coli [10], 6 mm; with Bacillus subtilis [12] it was 5 mm. In addition, the zone of inhibition at 100 µg/mL worked out at 3 mm in the assay with Nannizzia gypsea [13] and 3.5 mm in the assay with Candida albicans [14].
With `O=c1c2ccccc2c(Cc2nnc(-c3ccc(Cl)nc3)o2)nn1Cc1cnc(Cl)s1`, the zone of inhibition at 50 µg/mL in the assay on Escherichia coli [1] was 8 mm; with Nannizzia gypsea [4], 4 mm; with Salmonella typhi [5] it was 3 mm; in [6], 5.5 mm; with Staphylococcus aureus [9], 4 mm; in the assay on Aspergillus flavus [11], 4 mm. Besides, the zone of inhibition at 50 µg/mL was 9.5 mm in the assay with Candida albicans [15] and 4 mm in the assay on Bacillus subtilis [16]. For the same molecule, the zone of inhibition at 100 µg/mL turned out to be 7 mm with Staphylococcus aureus [2]; 8.5 mm in assay [3]; 8 mm in the assay with Aspergillus flavus [7]; 5 mm with Salmonella typhi [8]; 12 mm in the assay with Escherichia coli [10]; 6 mm with Bacillus subtilis [12]. The figures for the zone of inhibition at 100 µg/mL with Nannizzia gypsea [13] and in the assay on Candida albicans [14] were 7.5 mm and 10.5 mm, respectively.
